Measurements taken from ChEMBL document CHEMBL2331485, “Pyrimidoaminotropanes as potent, selective, and efficacious small molecule kinase inhibitors of the mammalian target of rapamycin (mTOR)” (J Med Chem, 2013).
Converted amounts (≈) assume the structure as drawn.

Tests used:
[1] = Kinetic solubility of the compound; type: physicochemical; settings: for solubility kinetic: read-out: Kinetic_solubility
PC-3 = assay: Cytotoxicity against human PC3 cells after 4 days by CellTiter-Glo assay; settings: PC-3, 96 h
[2] = Cytotoxicity against human MCF7 neo/Her2 cells after 3 days by CellTiter-Glo assay; settings: MCF7, 72 h
Cytochrome P450 3A4 = Cytochrome P450 3A4 (Homo sapiens, UniProt P08684); assay: Time dependent inhibition of human CYP3A4 preincubated for 30 mins in presence of NADPH; type: ADME
How it was run: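 TDI IC50 is the inhibitor concentration giving 50% loss of CYP3A4 activity after a 30 min pre-incubation with NADPH. It is reported as clean where no IC50 could be measured.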

[3] = Inhibition of mTORC2 in human NCI-PC3 cells assessed as inhibition of AKT phosphorylation
[4] = Plasma protein binding in mouse at 5 uM after 4 hrs by rapid equilibrium dialysis; type: ADME, cell-free; settings: read-out: PPB (converted)
[5] = Plasma protein binding in rat at 5 uM after 4 hrs by rapid equilibrium dialysis; type: ADME, cell-free; settings: read-out: PPB (converted)
[6] = Oral bioavailability in mouse at 5 mg/kg; type: ADME, organism-based; settings: in vivo
How it was run: (§1)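 Mouse PK used iv dosing at 1 mg/kg as a 60% PEG solution and po dosing at 5 mg/kg as a suspension in MCT. Clearance, unbound clearance, Vss, t1/2 and oral bioavailability were derived from these doses.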

[7] = Clearance in mouse at 1 mg/kg, iv; type: ADME, organism-based; design: dose 1 mg/kg, route intravenous; settings: in vivo; how it was run: as §1
[8] = Clearance in rat liver microsomes; type: ADME, Microsome
[9] = Half life in mouse at 1 mg/kg, iv; type: ADME, organism-based; design: dose 1 mg/kg, route intravenous; settings: in vivo; how it was run: as §1
[10] = Clearance in mouse liver microsomes; type: ADME, Microsome
[11] = Clearance in human liver microsomes; type: ADME, Microsome
Mus musculus = assay: Unbound clearance in mouse at 1 mg/kg, iv; type: ADME, organism-based; design: dose 1 mg/kg, route intravenous; settings: in vivo; how it was run: as §1
[12] = Volume of distribution at steady state in mouse at 1 mg/kg, iv; type: ADME, organism-based; design: dose 1 mg/kg, route intravenous; settings: in vivo, read-out: Vdss; how it was run: as §1
[13] = Plasma protein binding in human at 5 uM after 4 hrs by rapid equilibrium dialysis; type: ADME, cell-free; settings: read-out: PPB (converted)
[14] = Antitumor activity against human MCF7-neo/Her2 xenografted in nude mouse at 37 mg/kg, qd measured after 14 days; type: functional; settings: 336 h, read-out: TGI

Chain of Cytochrome P450 3A4 (P08684 whole entry): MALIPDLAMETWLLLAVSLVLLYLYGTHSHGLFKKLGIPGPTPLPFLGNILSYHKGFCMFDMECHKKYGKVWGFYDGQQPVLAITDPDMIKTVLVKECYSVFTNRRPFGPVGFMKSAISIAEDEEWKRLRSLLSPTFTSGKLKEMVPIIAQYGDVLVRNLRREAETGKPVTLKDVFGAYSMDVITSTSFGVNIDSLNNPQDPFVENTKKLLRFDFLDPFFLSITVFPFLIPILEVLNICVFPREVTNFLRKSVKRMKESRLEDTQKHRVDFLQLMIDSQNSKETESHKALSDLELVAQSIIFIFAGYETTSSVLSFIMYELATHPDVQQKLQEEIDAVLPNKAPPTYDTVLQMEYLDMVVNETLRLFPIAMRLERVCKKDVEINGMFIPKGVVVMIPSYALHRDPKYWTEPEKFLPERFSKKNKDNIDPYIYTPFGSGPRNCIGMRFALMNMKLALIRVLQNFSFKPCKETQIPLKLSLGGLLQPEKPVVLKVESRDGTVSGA

Row | fraction unbound at 4 h, 5 µM [4] | fraction unbound at 4 h, 5 µM [5] | bioavailability [6] [%] | clearance [7] [mL/min/kg] | CLhep predicted [8] [mL/min/kg] | half-life [9] [min] | CLhep predicted [10] [mL/min/kg] | CLhep predicted [11] [mL/min/kg] | CL free (Mus musculus) [mL/min/kg] | Vd [12] [L/kg] | fraction unbound at 4 h, 5 µM [13] | SMILES | solubility kinetic [1] [µM] | EC50 (PC-3) [nM] | EC50 [2] [nM] | IC50 (Cytochrome P450 3A4) [nM] | IC50 [3] [nM] | Kinetic_solubility [1] | IC50 (PC-3) [nM] | IC50 [2] [nM] | inhibition in vivo at 37 mg/kg [14] [%]
1 | – | – | – | – | – | – | – | – | – | – | – | CCNC(=O)Nc1ccc(-c2nc3c(c(N4CCOC[C@@H]4C)n2)[C@H]2CC[C@@H](C3)N2C(C)=O)cc1 | > 75 | 180 | 460 | 7300 | 30 | – | – | – | –
2 | – | – | – | – | – | – | – | – | – | – | – | CCNC(=O)Nc1ccc(-c2nc3c(c(N4CCOC[C@@H]4C)n2)CN(C2COC2)CC3)cc1 | 40 (≈ 18.1 µg/mL) | 797 | 1200 | 2500 | – | – | – | – | –
3 | 0.07 | 0.21 | 47 | 9.38 | 31 | 49.2 | 69 | 17 | 134 | 0.66 | 0.27 | CCNC(=O)Nc1ccc(-c2nc3c(c(N4CCOC[C@@H]4C)n2)C[C@@H]2CC[C@H]3N2C(=O)COC)cc1 | – | 47 | 36 | – | 2.2 | soluble | – | – | –
4 | – | – | – | – | – | – | – | – | – | – | – | CCNC(=O)Nc1ccc(-c2nc3c(c(N4CCOC[C@@H]4C)n2)C[C@H]2CC[C@@H]3N2C)cc1 | – | 123 | 489 | – | 16 | soluble | – | – | –
5 | – | – | – | – | – | – | – | – | – | – | – | CCNC(=O)Nc1ccc(-c2nc3c(c(N4CCOC[C@@H]4C)n2)[C@H]2CC[C@@H](C3)N2S(C)(=O)=O)cc1 | > 75 | 260 | 806 | 5000 | 18 | – | – | – | –
6 | 0.05 | 0.1 | 53 | 17.8 | 26 | 61.2 | 49 | 11 | 342 | 1.59 | 0.14 | CCNC(=O)Nc1ccc(-c2nc3c(c(N4CCOC[C@@H]4C)n2)C[C@@H]2CC[C@H]3N2S(C)(=O)=O)cc1 | – | 25 | 47 | 5000 | 1.6 | soluble | – | – | –
7 | – | – | – | – | – | – | – | – | – | – | – | CCNC(=O)Nc1ccc(-c2nc3c(c(N4CCOC[C@@H]4C)n2)C[C@@H]2CC[C@H]3N2C(C)(C)C(=O)NC)cc1 | – | 13 | 17 | – | 0.6 | soluble | – | – | –
8 | – | – | – | – | – | – | – | – | 100 | – | – | CCNC(=O)Nc1ccc(-c2nc3c(c(N4CCOC[C@@H]4C)n2)CCN(C2COC2)C3)cc1 [RG-7603] | – | – | – | – | – | – | 270 | 567 | 60
